Assay results collected from several papers.
Compare with care: the assays were run in different laboratories. ≈ marks a conversion by molar mass, not a printed value.
Organism: Staphylococcus aureus

CCOC(=O)/C=C1/SC(N/N=C/c2c(-c3ccc(F)cc3)nc3ncccn23)=NC1=O — inhibition zone (microbial growth, well diffusion; ATCC23235; 100 µg/mL): 10 mm
CN1C(=S)N(c2ccccc2)C(=O)/C1=C1/C(=O)N(C)c2ccc(Cl)cc21 — MIC (microbial growth, broth dilution; ATCC43300 MRSA): 2.4 µg/mL
O=C(O)c1cn(C2CC2)c2cc(N3CCNCC3)c(F)cc2c1=O — inhibition zone (microbial growth, well diffusion; ATCC23235; 100 µg/mL): 36 mm
O=C/C=C/c1ccccc1 — inhibition zone (microbial growth, well diffusion; MTCC96; 1000 µg/mL, 18 h): 8 mm
COc1ccc2c(c1OC)CN1CCc3cc4c(cc3C1C2)OCO4 (stereo not shown) — MIC50 (microbial growth; 24 h): > 1600 µM
CN[C@H](CC(C)C)C(=O)N[C@H]1C(=O)N[C@@H](CC(N)=O)C(=O)N[C@H]2C(=O)N[C@H]3C(=O)N[C@H](C(=O)N[C@H](C(=O)O)c4cc(O)cc(O)c4-c4cc3ccc4O)[C@H](O)c3ccc(c(Cl)c3)Oc3cc2cc(c3O[C@@H]2O[C@H](CO)[C@@H](O)[C@H](O)[C@H]2O[C@H]2C[C@](C)(N)[C@H](O)[C@H](C)O2)Oc2ccc(cc2Cl)[C@H]1O — MIC (microbial growth, broth dilution; ATCCBAA44; drug-resistant strain): 1 µg/mL
CCc1ccc(N2C(=O)/C(=C3/C(=O)N(C)c4ccc(Cl)cc43)NC2=S)cc1 — MIC (microbial growth, broth dilution; ATCC43300 MRSA): 9.2 µg/mL
COc1cccc(OC)c1C(=O)N[C@@H]1C(=O)N2[C@@H]1SC(C)(C)[C@@H]2C(=O)O — MIC (microbial growth, broth dilution; ATCCBAA44; drug-resistant strain): > 64 µg/mL
CC(=O)NC[C@H]1CN(c2ccc(N3CCOCC3)c(F)c2)C(=O)O1 — MIC (microbial growth, broth dilution; MRSA): 1 µg/mL
C[C@@H](N)[C@H](O)CCCCCCCC(=O)CCCCCCCCCCCCCC[C@@H](O[C@@H]1O[C@H](CO)[C@H](O)[C@H](O)[C@H]1O)[C@@H](C)N — inhibition (microbial growth, resazurin; ATCC12600; 50 µM): 99%
O=C(O)c1cn(C2CC2)c2cc(N3CCNCC3)c(F)cc2c1=O — MIC (microbial growth, broth dilution; ATCC33591 MRSA; 16 h, drug-resistant strain): 6.25 µM
CC(=O)NC[C@H]1CN(c2ccc(N3CCOCC3)c(F)c2)C(=O)O1 — MBC (microbial killing; ATCC43300 MRSA): 40.6 µg/mL (≈ 120 µM)
C[C@H]1COc2c(N3CCN(C)CC3)c(F)cc3c(=O)c(C(=O)O)cn1c23 — MIC (microbial growth; MRSA; drug-resistant strain): 0.25 µg/mL
C[C@@H]1C[C@@H]([C@H](O)CC2CC(=O)NC(=O)C2)C(=O)[C@@H](C)C1 — MIC (microbial growth, broth dilution; ATCC6538): 28 µg/mL
Cc1onc(-c2ccccc2)c1C(=O)N[C@@H]1C(=O)N2[C@@H]1SC(C)(C)[C@@H]2C(=O)O — MIC (microbial growth; MRSA; drug-resistant strain): > 4 µg/mL
CN(C)[C@@H]1C(O)=C(C(N)=O)C(=O)[C@@]2(O)C(O)=C3C(=O)c4c(O)cccc4[C@@](C)(O)[C@H]3C[C@@H]12 — MIC (microbial growth, broth dilution; ATCC33591 MRSA; 16 h, drug-resistant strain): 100 µM
